Source: PubChem (The Scripps Research Institute Molecular Screening Center)
Shown are actives, neighbours in structure and some others; about 4.6% of the full set was active somewhere.
TAAR1 ag: human TAAR1 agonism; Q96RJ0; CHO RD-HGA16 TAAR1, Fluo-8 calcium fluorescence; vehicle wells 0%, saturating PEA agonist 100%; activation, % at 3 µM; 360,000 compounds, 0.99% hits; AID 624467;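 active = activation above the mean activation of all test compounds in the run plus 3 SD, cut at about 38% in these data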
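Repeats: no replicates (n 1) | Material: CHO-derived RD-HGA16 cells with stable Gα16 and human TAAR1 | Technique: Kinetic Fluo-8 calcium fluorescence | Schedule: 17-24 h seeding, 75 min 37 °C dye, 30 min RT | Evaluation: % activation from peak over basal fluorescence ratio, DMSO-to-PEA scaled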
GPR7 antag: blocks human GPR7 receptor signaling; GPR7-expressing cells, fluorescence antagonist assay; inhibition, % at 4.4 µM; 290,000 compounds, 1.1% hits; in the data active = inhibition above about 16%, passing the limit was not always enough;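 also: cells stimulated with the agonist NPW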
Target sequence (P48145 whole entry, looked up): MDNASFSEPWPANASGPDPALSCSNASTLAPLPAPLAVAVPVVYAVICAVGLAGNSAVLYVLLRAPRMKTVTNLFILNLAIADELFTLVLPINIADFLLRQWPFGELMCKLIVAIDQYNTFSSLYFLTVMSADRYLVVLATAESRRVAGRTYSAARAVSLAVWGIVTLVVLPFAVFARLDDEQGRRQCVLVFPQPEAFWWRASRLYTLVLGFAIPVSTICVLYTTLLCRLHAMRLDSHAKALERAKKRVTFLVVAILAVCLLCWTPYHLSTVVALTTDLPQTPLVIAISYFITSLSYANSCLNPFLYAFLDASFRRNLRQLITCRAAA
OX1R antag-1: OX1R (human) antagonism; OX1R-expressing cells, FRET antagonist read-out; inhibition, % at 6.6 µM; 330,000 compounds, 1.8% hits; in the data active = inhibition mostly above about 38%, no sharp cut-off; inactive = mostly below about 40%
Target sequence (O43613 whole entry, looked up): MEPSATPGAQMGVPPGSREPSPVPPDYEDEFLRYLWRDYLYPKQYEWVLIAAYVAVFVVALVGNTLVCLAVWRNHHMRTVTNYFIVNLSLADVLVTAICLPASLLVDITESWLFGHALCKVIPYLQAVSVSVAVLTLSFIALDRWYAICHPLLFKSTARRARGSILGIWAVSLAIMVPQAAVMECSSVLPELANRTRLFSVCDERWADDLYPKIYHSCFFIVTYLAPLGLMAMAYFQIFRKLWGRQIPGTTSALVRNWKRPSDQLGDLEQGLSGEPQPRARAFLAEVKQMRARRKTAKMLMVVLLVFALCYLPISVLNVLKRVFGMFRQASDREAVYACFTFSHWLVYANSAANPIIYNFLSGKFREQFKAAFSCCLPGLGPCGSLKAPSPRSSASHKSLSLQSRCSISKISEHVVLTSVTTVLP
TAAR1 antag: human TAAR1 antagonism | CHO RD-HGA16 TAAR1, Fluo-8 calcium fluorescence, antagonist | AID 624466 | inhibition, % at 3 µM | Q96RJ0 | 360,000 compounds, 1.5% hits;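 active = inhibition above a per-plate cutoff, the mean inhibition of test compounds on that plate plus 3 SD, cut at about 49% in these data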
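Test system: CHO RD-HGA16 cells bearing hTAAR1 | Reagent: β-PEA, EC80 | Compound dosing: 3 µM, single point | Schedule: Dye loading 75 min at 37 °C, then 30 min room temperature | Signal: Calcium fluorescence with Fluo-8 | Evaluation: Percent inhibition of PEA-evoked calcium signal, max/basal emission ratio | Control set: DMSO-only wells and EC80 β-PEA-stimulated wells | Repeats: Singlicate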
CHO parental Ca: signal in parental CHO cells, OX1R antagonist counter-screen. parental CHO-K1, ATP-induced calcium, Fluo-8 fluorescence. inhibition, % at 5.6 µM. 330,000 compounds, 0.63% hits. AID 463079;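 active = inhibition above that plate's mean sample inhibition plus 3 SD, cut at about 26% in these data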
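Assay system – parental CHO cells · Reagent – ATP stimulus · Detection – intracellular calcium via Fluo-8 no-wash fluorescent dye · Evaluation – percent inhibition of ATP-evoked calcium rise, normalized to controls · Controls – ATP wells versus no-ATP DMSO wells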
OX1R antag-2: antagonists of human orexin 1 receptor. O43613. CHO/OX1R cells, Fluo-8 calcium fluorescence, orexin A. inhibition, % at 5 µM. 330,000 compounds, 0.43% hits;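 active = inhibition above its plate's threshold, mean inhibition of all tested compounds on the plate plus 3 SD, cut at about 37% in these data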
TAAR1 ag confirm: confirmation of human TAAR1 agonists. CHO RD-HGA16 TAAR1, Fluo-8 calcium fluorescence; scaled: DMSO 0%, maximal phenethylamine 100%. shares compounds with TAAR1 ag. activation, % at 3 µM. 2,400 compounds, 82% hits. AID 651783;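 active = activation above a cutoff set at the run's mean compound activation plus 3 SD, cut at about 39% in these data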
Ga16 ag counter: nonselective agonist in parental cells, TAAR1 agonist counter-screen. shares compounds with TAAR1 ag. CHO-Ga16 parental, Fluo-8 calcium fluorescence; normalized to maximal ATP response, DMSO zero. activation, % at 3 µM. 2,400 compounds, 50% hits. AID 651787;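 active = activation above the run cutoff, the mean activation over all tested wells plus 3 SD, cut at about 12% in these data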
TAAR1 desensitize: TAAR1 response desensitization, agonist counter-screen; shares compounds with TAAR1 ag; CHO RD-HGA16 hTAAR1, Fluo-8 calcium, beta-PEA response inhibition; inhibition, % at 3 µM; 2,400 compounds, 46% hits;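 active = inhibition above the run cutoff, the mean inhibition of all test compounds plus 3 SD, cut at about 49% in these data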;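 also: beta-PEA stimulus applied at its EC80; loss of beta-PEA calcium signal after compound pretreatment read as receptor desensitization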
Ga16 nonsel ant: nonselective Ga16 antagonist in TAAR1 agonist counter-screen; shares compounds with TAAR1 ag; AID 651952; 2,400 compounds, 39% hits; CHO-Ga16 ATP-induced calcium, Fluo-8 fluorescence; inhibition, % at 3 µM;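 active = inhibition above the plate's mean compound inhibition plus 3 SD, computed per plate, cut at about 22% in these data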
Large screens that a line does not name were inactive (follow-up assays come after a bar, where shown).

CN(C)CCOC1(Cc2ccc(F)cc2)CCC(C(C)(C)C)CC1 (centres undefined)	TAAR1 ag 56.0 (no result: GPR7 antag, OX1R antag-1, CHO parental Ca, OX1R antag-2) | TAAR1 ag confirm 50.6 | Ga16 ag counter 34.3 | TAAR1 desensitize inactive | Ga16 nonsel ant 23.1
COc1ccc(N(CC(=O)NCCSc2ccccn2)S(=O)(=O)c2ccccc2)cc1Cl	none
Cc1ccc(S(=O)(=O)N2CCN(C(=O)C3=COCCO3)CC2)cc1C	none
CCCn1c(=N)n(CC(O)COc2ccc(C)cc2)c2ccccc21 (centres undefined)	none
NCCOc1ccc(C23CC4CC(CC(C4)C2)C3)cc1	TAAR1 ag 81.4 | TAAR1 ag confirm 94.0 | Ga16 ag counter 59.8 | TAAR1 desensitize 81.4 | Ga16 nonsel ant 76.0
C=C1C(=O)O[C@@]23[C@H]1CC[C@@H](C)[C@@H]2CC[C@@]1(C)O[C@@H]31	none (no result: TAAR1 ag, GPR7 antag, TAAR1 antag)
O=c1c2ccc([N+](=O)[O-])cc2ncn1Cc1ccccc1C(F)(F)F	TAAR1 ag 51.1 | TAAR1 ag confirm inactive | Ga16 ag counter 21.5 | TAAR1 desensitize inactive | Ga16 nonsel ant inactive
O=C(CNC(=S)N(CCCN1CCOCC1)Cc1cccs1)NCCCN1CCOCC1	none
Cc1cc(C)c(NC(=O)CNC(=O)c2cc(C3CC3)nc3c2cnn3C(C)C)c(C)c1	none (no result: GPR7 antag, OX1R antag-1, CHO parental Ca, OX1R antag-2)
O=c1ccc2[n+]([O-])c3ccc(O)cc3oc-2c1	TAAR1 ag 57.8 (no result: OX1R antag-1, CHO parental Ca, OX1R antag-2) | TAAR1 ag confirm inactive | Ga16 ag counter 41.7 | TAAR1 desensitize inactive | Ga16 nonsel ant 42.3
COc1ccccc1OCc1ccc(C(=O)Nc2ccccc2)cc1	TAAR1 ag 63.0, TAAR1 antag 57.0 (no result: GPR7 antag) | TAAR1 ag confirm 46.2 | Ga16 ag counter 27.4 | TAAR1 desensitize 60.3 | Ga16 nonsel ant 37.3
CC(C)(O)C(=O)NN(C(=O)c1ccccc1)c1ccc2ccccc2c1	none (no result: TAAR1 ag, TAAR1 antag)
Nc1[nH]c(C(=O)c2ccc(Br)cc2)c(-c2ccccn2)c1C(=O)NCCc1c[nH]c2ccccc12	none (no result: GPR7 antag, OX1R antag-1, CHO parental Ca, OX1R antag-2)
O=C(O)C1C2C=CC(C2)C1C(=O)NCCc1ccccc1 (centres undefined)	TAAR1 ag 84, TAAR1 antag 92 | TAAR1 ag confirm 96 | Ga16 ag counter inactive | TAAR1 desensitize 94 | Ga16 nonsel ant inactive
Cn1c2c(c(=O)n(C)c1=O)CN(CCc1ccccc1)CN2	TAAR1 ag 91.3, TAAR1 antag 60.5 | TAAR1 ag confirm 73.7 | Ga16 ag counter inactive | TAAR1 desensitize inactive | Ga16 nonsel ant inactive
CN(CCc1ccccc1)C(=O)c1[nH]c(C(F)(F)F)nc1-c1ccccc1	TAAR1 ag 69.7 (no result: GPR7 antag, OX1R antag-1, CHO parental Ca, OX1R antag-2) | TAAR1 ag confirm 76.8 | Ga16 ag counter inactive | TAAR1 desensitize inactive | Ga16 nonsel ant inactive
CCOC(=O)C(NC(C)=O)(N1CCc2ccccc2C1)C(F)(F)F (centres undefined)	TAAR1 ag 103, TAAR1 antag 93 | TAAR1 ag confirm 108 | Ga16 ag counter inactive | TAAR1 desensitize 98 | Ga16 nonsel ant inactive
COc1cccc(-c2c(C(=O)N/N=C/c3ccco3)nnn2-c2nonc2N)c1	TAAR1 ag 78.0 | TAAR1 ag confirm 96.6 | Ga16 ag counter 51.8 | TAAR1 desensitize inactive | Ga16 nonsel ant inactive
COc1ccc(-c2ccc(C(=O)Nc3ccc(Cl)cc3)c3occc23)c(C)c1	none (no result: GPR7 antag, OX1R antag-1, CHO parental Ca, OX1R antag-2)
C[C@H](O)[C@@H]1CN2CCc3c([nH]c4c(-c5ccccc5)cccc34)[C@@H]2C[C@@H]1N(C)C(=S)NCCc1ccccc1	TAAR1 ag 84.6, TAAR1 antag 61.1 (no result: GPR7 antag, OX1R antag-1, CHO parental Ca, OX1R antag-2) | TAAR1 ag confirm inactive | Ga16 ag counter inactive | TAAR1 desensitize inactive | Ga16 nonsel ant inactive
O=C1Nc2ccccc2C(=O)N(c2ccc3c(c2)OCCO3)C1C(=O)NC1CC1 (centres undefined)	none (no result: GPR7 antag, OX1R antag-1, CHO parental Ca, OX1R antag-2)
Nc1nonc1-n1nnc(C(=O)N/N=C/c2ccccc2Cl)c1-c1ccccc1	none
Cc1cc(C(F)F)n2ncc(C(=O)NCCc3ccccc3Cl)c2n1	TAAR1 ag 68 | TAAR1 ag confirm 69 | Ga16 ag counter inactive | TAAR1 desensitize inactive | Ga16 nonsel ant inactive
Cc1ccc(S(=O)(=O)N2C[C@H]3C(=O)C[C@@H](c4ccccc4F)N(S(=O)(=O)c4ccc(C)cc4)[C@H]3C[C@H]2c2ccccc2F)cc1	none (no result: GPR7 antag, OX1R antag-1, CHO parental Ca, OX1R antag-2)
O=[N+]([O-])c1ccc(N/N=C/c2cccc(O)c2)cc1	TAAR1 ag 58.8 | TAAR1 ag confirm 42.8 | Ga16 ag counter inactive | TAAR1 desensitize inactive | Ga16 nonsel ant inactive
O=S(=O)(NCCc1ccccc1)c1ccc(F)cc1	TAAR1 ag 72.9, TAAR1 antag 64.2 | TAAR1 ag confirm 85.9 | Ga16 ag counter inactive | TAAR1 desensitize 79.5 | Ga16 nonsel ant inactive
COc1ccc(Cn2c(-c3ccc(C)cc3)nc3c(c(=O)c4ccccc4n3C)c2=O)cc1	TAAR1 ag 91.5, TAAR1 antag 57.8 | TAAR1 ag confirm 84.9 | Ga16 ag counter 52.9 | TAAR1 desensitize 67.9 | Ga16 nonsel ant 41.7
CN(CCc1ccccc1)C(=O)c1ccc(NC(=O)Cc2cccc(NC(=O)C3CCN(C(=O)C4CCC4)CC3)c2)cc1	none (no result: GPR7 antag, OX1R antag-1, CHO parental Ca, OX1R antag-2)
COC(=O)c1cnc(Nc2nc(C(N)c3ccccc3Cl)cs2)nc1C(F)(F)F (centres undefined)	TAAR1 ag 60.3 (no result: GPR7 antag, OX1R antag-1, CHO parental Ca, OX1R antag-2) | TAAR1 ag confirm 68.3 | Ga16 ag counter 36.0 | TAAR1 desensitize inactive | Ga16 nonsel ant 28.5
Cc1ccccc1CN1CCNC1=O	none
O=C(CNC(=O)c1ccccc1)N=Nc1c(O)[nH]c2ccc(Br)cc12	none
S=C(Nc1cc(Cl)cc(Cl)c1)NC1CCN(Cc2ccccc2)CC1	TAAR1 ag 64.4 (no result: OX1R antag-1, CHO parental Ca, OX1R antag-2) | TAAR1 ag confirm 57.6 | Ga16 ag counter 32.0 | TAAR1 desensitize 53.2 | Ga16 nonsel ant 45.9
CC1Sc2ccc(S(=O)(=O)NCCc3ccccc3)cc2NC1=O (centres undefined)	TAAR1 ag 69.5 | TAAR1 ag confirm 66.3 | Ga16 ag counter inactive | TAAR1 desensitize inactive | Ga16 nonsel ant inactive
Cc1nc2ncnn2c(N2CCN(C(c3ccccc3)c3ccccc3)CC2)c1C	TAAR1 ag 49.0 | TAAR1 ag confirm inactive | Ga16 ag counter 14.6 | TAAR1 desensitize inactive | Ga16 nonsel ant inactive
CCSc1nnc(NC(=O)C2CC(=O)N(Cc3ccc(C)cc3)C2)s1 (centres undefined)	none
COC(=O)C[C@@H]1CC[C@@H](NS(=O)(=O)c2cccc(OC)c2)[C@@H](CO)O1	none (no result: GPR7 antag, OX1R antag-1, CHO parental Ca, OX1R antag-2)
